Screens (PubChem)
Kir21 block: inhibitors of mouse Kir2.1 inward-rectifier potassium channel. Inward rectifier potassium channel 2 (Mus musculus), P35561. B-score at 10 µM. 310,000 compounds, 0.85% hits. HEK293-Kir2.1, FluxOR thallium flux fluorescence; stronger effect = lower value;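 active means fluorescence ratio B-score at or below minus 3 SD of library scores, with starting-brightness B-score within 2 SD, cut at about -4.2 in these data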;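 further: channel flux triggered by added potassium and thallium sulfate stimulus; B-score of peak minus minimum fluorescence over baseline after thallium stimulus; more negative B-score means stronger Kir2.1 block with less thallium influx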
KCNK9 inh: KCNK9 potassium channel inhibitors, primary screen, HEK293 cells, thallium flux | AID 488922, 2010 | B-score at 10 µM | 310,000 compounds, 1.2% hits | Potassium channel subfamily K member 9 (Homo sapiens), Q9NPC2 | FluxOR thallium flux fluorescence; stronger effect = lower value;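 active means ratio B-score over 3 SD below the library mean, with starting fluorescence within 5 SD of its mean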;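 further: negative B-score means less thallium flux so channel inhibition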
KCNK3 block: human KCNK3 channel inhibitors, primary screen, CHO cells, FluxOR thallium flux, B-score; Potassium channel subfamily K member 3 (Homo sapiens), O14649; FluxOR fluorescence; stronger effect = lower value; B-score at 10 µM; 340,000 compounds, 0.84% hits;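 active means B-score under library mean minus 4 SD, starting fluorescence ratio at most library mean plus 5 SD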;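 further: more negative B-score means stronger inhibition of thallium flux through KCNK3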
hERG rescue: hERG rescue from dofetilide block, primary screen, cell-based, CHO-hERG, FluxOR thallium flux, dofetilide IC70; dofetilide IC70 present; activation (rescue from dofetilide block), less the hit threshold, % at 10 µM; 310,000 compounds, 0.51% hits; AID 1511, 2009;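 active means activation above the mean of controls blocked by dofetilide plus 5 SD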;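 further: thallium influx through hERG after potassium depolarization seen as dye fluorescence rise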
KCNQ1 act: potentiators or activators of KCNQ1 channel, primary screen, cell-based, thallium flux, high-throughput. Potassium voltage-gated channel subfamily KQT member 1 (Homo sapiens), P51787. CHO-K1 KCNQ1, thallium flux FluxOR fluorescence; stronger effect = higher value. B-score at 10 µM. 310,000 compounds, 0.35% hits;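 active means fluorescence ratio B-score, a plate-corrected score, at least three library SD, with initial intensity B-score within 5 SD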
Target sequence (P51787 whole entry, looked up): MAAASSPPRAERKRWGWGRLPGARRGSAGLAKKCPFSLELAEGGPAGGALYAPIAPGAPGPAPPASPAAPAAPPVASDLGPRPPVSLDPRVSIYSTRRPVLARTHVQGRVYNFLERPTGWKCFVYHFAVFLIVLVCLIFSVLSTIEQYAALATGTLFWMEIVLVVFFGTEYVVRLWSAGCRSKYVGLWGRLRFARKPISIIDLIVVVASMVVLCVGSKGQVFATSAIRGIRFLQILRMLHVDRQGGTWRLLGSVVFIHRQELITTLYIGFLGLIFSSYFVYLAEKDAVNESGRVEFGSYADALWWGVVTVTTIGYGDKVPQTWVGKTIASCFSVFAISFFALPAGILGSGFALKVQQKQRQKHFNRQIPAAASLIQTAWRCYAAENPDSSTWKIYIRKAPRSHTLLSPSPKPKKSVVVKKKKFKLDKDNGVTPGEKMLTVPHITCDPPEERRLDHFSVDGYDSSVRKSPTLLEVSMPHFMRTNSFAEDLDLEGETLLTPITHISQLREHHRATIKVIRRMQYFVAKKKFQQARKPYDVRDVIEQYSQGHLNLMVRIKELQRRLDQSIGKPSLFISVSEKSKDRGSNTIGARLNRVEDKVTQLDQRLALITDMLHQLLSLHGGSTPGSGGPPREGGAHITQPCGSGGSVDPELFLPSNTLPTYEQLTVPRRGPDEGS
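Doses: Single concentration per compound, DMSO matched to controls | Test system: KCNQ1-transfected CHO-K1 cells | Timing: 90 min dye loading and 20 min compound exposure, both at room temperature | Measured by: Kinetic FluxOR thallium fluorescence, 10-s 1-Hz baseline, 110-s post-stimulus read | Medium: Assay buffer with matched DMSO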
KCNQ1 block: inhibitors of human KCNQ1 channel, primary screen, cell-based, thallium flux, high-throughput. 310,000 compounds, 1.3% hits. CHO-K1 KCNQ1, FluxOR thallium flux fluorescence; stronger effect = higher value. AID 2642, 2010. B-score at 10 µM;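 active means compounds whose thallium flux B-score, printed positive for inhibition, exceeds three library SD while starting fluorescence stays within three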;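 further: channel opened by potassium depolarization with thallium stimulus after 20 min compound exposure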
KCNK9 block conf: KCNK9 potassium channel inhibitors, confirmation, HEK293 cells, thallium flux, duplicate. shares compounds with KCNK9 inh. FluxOR thallium flux fluorescence. inhibition, % at 10 µM. 4,900 compounds, 43% hits;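 active means thallium signal inhibited by more than 5 SD of the compound-free buffer control wells, on both duplicate plates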
Kir21 sel: mouse Kir2.1 channel inhibition, confirmation, selectivity assay for KCNK9 modulator project, cell-based, HEK293, thallium flux. inhibition, % at 10 µM. shares compounds with KCNK9 inh. 4,900 compounds, 4% hits. Kir2.1 cells, FluxOR thallium flux fluorescence. AID 492993, 2010;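 active means thallium signal drop more than 5 SD beyond the mean of the no-compound control wells, seen in both duplicate plates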;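 further: signal is fluorescence rise after thallium addition divided by baseline fluorescence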
HEK293 Tl ctr: thallium flux in non-induced HEK293 cells, confirmation, counter-screen for KCNK9 inhibitor project, cell-based, second counter screen, non-induced KCNK9-HEK293. shares compounds with KCNK9 inh. FluxOR thallium flux. inhibition, % at 10 µM. 4,900 compounds, 40% hits. AID 492997, 2010;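 active means thallium signal drop beyond 5 SD of the untreated control mean, on both duplicate plates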
A number is an active result; - = inactive; . = not tested or not shown. The list is not random: actives were taken first. Their share in the collection is about 3.8%.

SMILES	Kir21 block	KCNK9 inh	KCNK3 block	hERG rescue	KCNQ1 act	KCNQ1 block	KCNK9 block conf	Kir21 sel	HEK293 Tl ctr
COc1cc2c(cc1OC)-c1c(OC)c(OC)cc3c1[C@H](C2)[N+](C)(C)CC3	-	-	-	-	-	-	.	.	.
CCOP(=O)(OCC)C(NC(C)=O)C(Cl)(Cl)Cl (configuration not stated)	-	-	-	-	-	-	.	.	.
O=C(NCc1ccccc1)c1cccn(Cc2cccc(Cl)c2)c1=O	-	-11	-	-	-	-	57%	-	30%
CN1C(=O)CCC2(C)C1=CCC1C2CCC2(C)C1CCC2(C)O (configuration not stated)	.	.	-	.	.	.	.	.	.
c1ccc(CNCCc2c[nH]c3ccccc23)cc1	-	-	-	-	-	-	.	.	.
O=C1NC(=O)C(=Cc2ccc(-c3ccccc3[N+](=O)[O-])o2)C(=O)N1	-	-	-	-	-	-	.	.	.
C=CCN1C(=O)NC(=O)C(CCc2ccncc2)(CCc2ccncc2)C1=O	-	-	-	-	-	-	.	.	.
COc1ccc(C(=O)C2CCCN(C3CSCCSC3)C2)c(C)c1 (configuration not stated)	-	-	-	-	-	-	-	-	-
Cc1nn(CC(=O)N2CCC3(CC2)OCCO3)c(=O)c2cc3ccccc3n12	-	-	-	-	-	-	.	.	.
CCOC(=O)C1(c2ccccc2)CCN(CCC(C#N)(c2ccccc2)c2ccccc2)CC1	-	-8.2	-	-	-	6	40%	-	38%
COc1ccc(OCC(=O)N2CCCC(N3CCN(c4ccccc4C)CC3)C2)cc1 (configuration not stated)	-	-	-	-	-	-	-	-	-
CCCCn1c(O)c(/C=C/C=Nc2ccccc2)c(=O)[nH]c1=O	-	-9.2	-	-	-	-	-	-	54%
Cc1nn(CCC#N)c2c1P(=S)(N1CCCC1)OC(c1ccc(F)cc1)=N2 (configuration not stated)	-	-	-	-	-	-	-	-	-
O=C(CN1CC=C(c2ccccc2)CC1)NC(=O)NC1CCCCC1	-	-	-	-	-	-	-	-	-
O=c1ccc2cc(O[C@@H]3O[C@@H](CO)[C@H](O)[C@@H](O)[C@@H]3O)c(O)cc2o1	-	-	-	-	-	-	.	.	.
O=C1CC(c2ccccc2)CN1 (configuration not stated)	-	-	-	-	-	-	.	.	.
Nc1cccc2c1Cc1cc([N+](=O)[O-])ccc1-2	.	.	-	.	.	.	.	.	.
COc1ccccc1CN1CCCC(C(=O)c2ccccc2OC)C1 (configuration not stated)	-	-	-	-	-	-	.	.	.
CCOc1ccccc1CNCCc1ccc2c(c1)OCO2	-	-	-	-	-	-	.	.	.
CC1CCC(NCCc2ccc3c(c2)OCO3)CC1 (configuration not stated)	-	-	-	-	-	-	.	.	.
c1cc(OCCN2CC2)ccn1	.	.	-	.	.	.	.	.	.
CCCCCn1c(=O)c(C(=O)Nc2ccccc2)c(O)c2ccccc21	-	-	-	-	-	-	.	.	.
COc1ccc(O)c(CN2CCCC(C(=O)c3sccc3C)C2)c1 (configuration not stated)	-	-	-	-	-	-	.	.	.
O=C1/C(=C\c2ccncc2)N2CCC1CC2	-	-	-	-	-	-	.	.	.
O=C1Nc2cc(C(=O)N3CCC4(CC3)OCCO4)ccc2S/C1=C\c1ccccc1	-	-	-	-	-	-	.	.	.
SMILES	Kir21 block	KCNK9 inh	KCNK3 block	hERG rescue	KCNQ1 act	KCNQ1 block	KCNK9 block conf	Kir21 sel	HEK293 Tl ctr
COC(=O)C1=C(c2ccc(S(C)(=O)=O)cc2)C[C@@H]2CC[C@H]1N2C(=O)NCCCOC(C)C	-	-	-	-	-	-	.	.	.
CC1CC2C(C(O)CC3(C)C(O)CCC23)C2(C)CCC(=O)C=C12 (configuration not stated)	.	.	-	.	.	.	.	.	.
CCN1CCC(N(C)C2CCCCC2)CC1	-	-	-	-	-	-	.	.	.
C[C@]12CCC(=O)C=C1CC[C@@H]1C2[C@H](O)C[C@]2(C)C(=O)CCC12 (some centres not stated)	-	-	-	-	-	-	.	.	.
CC(C)C(=O)c1cn(Cc2ccc(C#N)cc2)c2ccccc12	-	-6.9	-	-	-	-	.	.	.
Oc1ccc2ccccc2c1CN1CC=C(c2ccccc2)CC1	-	-	-	-	-	-	-	-	-
O=C(Nc1ccccc1)c1cccn(Cc2ccccc2)c1=O	-	-	-	-	-	-	.	.	.
O=C1NC(=O)N(Cc2ccccc2Cl)C(=O)/C1=C/N1CCOCC1	-	-	-	8.0	-	-	.	.	.
O=c1[nH]c(=O)n(-c2ccc(F)cc2)c(O)c1/C=C1\C=Nc2ccccc21	-	-	-	-	-	9	.	.	.
O=C1/C(=C\c2cc3c(cc2Cl)OCO3)N2CCC1CC2	-	-	-	-	-	-	-	-	-
CCCC[N+]12CCC(CC1)C(C(=O)c1cccs1)C2 (configuration not stated)	-4.9	-	-	-	-	-	.	.	.
O=C(c1cc(F)ccc1F)C1CCCN(Cc2cc(Cl)ccc2O)C1 (configuration not stated)	-	-	-	-	-	6	.	.	.
CC(=O)c1ccc(NC2=NCCCS2)cc1	-	-	-	-	-	-	.	.	.
COC1=CC2[C@@H]3Cc4ccc(OC)c(O)c4[C@]2(CCN3C)CC1=O (some centres not stated)	.	.	-	.	.	.	.	.	.
COC(=O)C1=C(c2cc3ccccc3s2)C[C@@H]2CC[C@H]1N2C(=O)N1CCC(C)CC1	-	-	-	-	-	-	-	-	-
CCC1(CCC(C)C)C(=O)NC(=S)NC1=O	.	.	-	.	.	.	.	.	.
CC(=NCc1ccc(F)cc1)c1c(O)n(C)c(=O)n(C)c1=O	-	-	-	-	-	-	.	.	.
CCCCCn1c(=O)c(C(=O)Nc2ccccc2N)c(O)c2ccccc21	-	-	-	-	-	-	.	.	.
